This note sets out measurements from ChEMBL document CHEMBL4118124, “Quinone skeleton as a new class of irreversible inhibitors against Staphylococcus aureus sortase A” (Bioorg Med Chem Lett, 2018).

Calls of active or inactive are those of the source. The rule behind the calls is not given here.

In data set [1] the target is T1, Sortase A (Staphylococcus aureus, UniProt Q9S446). Kind of data set: (§1) Inhibition of Staphylococcus aureus SrtA deltaN24 mutant assessed as decrease in transpeptidation of IsdA (64 to 323 residues) incubated for 1.25 hrs in presence of NH2-Gly3 nucleophile by SDS-PAGE method. The procedure, abridged:
(§2)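 Affinity-purified IsdA64–323, a natural SrtA substrate, incubated with purified SrtA ΔN24 and NH2-Gly3 nucleophile, with or without compound. Sorting-signal cleavage giving the transpeptidation product resolved by SDS-PAGE; inhibition seen as partial or complete loss of product.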

In data set [2] the test system is Staphylococcus aureus. Kind of data set: Growth inhibition of Staphylococcus aureus Newman at 50 uM measured every hour. It is filed as organism-based. To be noted: in vivo.
Data set [3] deals with T1, Sortase A. Kind of data set: Inhibition of Staphylococcus aureus SrtA deltaN24 mutant transpeptidation activity using abz-LPATG-dnp as substrate preincubated for 10 mins followed by substrate addition measured every 2 mins for 20 mins by FRET assay.
Data set [4] concerns Staphylococcus aureus. In words: Growth inhibition of Staphylococcus aureus Newman at 150 uM incubated for 12 hrs measured every hour by spectrophotometry. It is filed as organism-based. To be noted: in vivo.
In data set [5] the test system is Staphylococcus aureus. Kind of data set: Antibiofilm activity against Staphylococcus aureus Newman assessed as inhibition of biofilm biomass after 18 hrs by crystal violet staining-based assay. It is filed as functional, organism-based.
Data set [6] deals with T2, Sortase A (Staphylococcus aureus) (UniProt Q9S446).
T2 sequence (whole entry): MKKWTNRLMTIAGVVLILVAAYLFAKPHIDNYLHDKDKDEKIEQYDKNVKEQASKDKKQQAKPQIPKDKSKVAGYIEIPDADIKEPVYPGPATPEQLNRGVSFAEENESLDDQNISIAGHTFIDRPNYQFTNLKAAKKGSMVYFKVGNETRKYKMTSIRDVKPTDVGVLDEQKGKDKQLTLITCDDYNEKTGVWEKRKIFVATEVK
Kind of data set: Irreversible inhibition of Staphylococcus aureus SrtA deltaN24 mutant transpeptidation activity using […] as substrate assessed as remaining activity at 10 fold IC50 preincubated for 1 hr followed by protein dilution and subsequent substrate addition measured every 2 mins for 20 mins by FRET assay relative to control.

Data set [7] addresses T2, Sortase A (Staphylococcus aureus). In words: Inhibition of Staphylococcus aureus Newman SrtA assessed as decrease in SpA display by SDS/PAGE immunoblotting assay. To be noted: Staphylococcus aureus subsp. aureus str. Newman.
The target is the same in data set [8]. In words: Inhibition of Staphylococcus aureus Newman SrtA assessed as decrease in SpA display by FITC-IgG-based fluorescence assay. To be noted: Staphylococcus aureus subsp. aureus str. Newman.
Data set [9] has the same target. The description is as §1. The procedure, abridged: as §2
The target is the same in data set [10]. Kind of data set: Irreversible binding affinity to Staphylococcus aureus SrtA deltaN24 mutant at 10 fold IC50 preincubated with compound for 1 hr followed by protein dilution by ESI-LC/MS method.
For data set [11] the target is unchanged. Kind of data set: Irreversible binding affinity to Staphylococcus aureus SrtA deltaN24 mutant at Cys184 at 10 fold IC50 preincubated with compound for 1 hr followed by protein dilution by ESI-LC-MS/MS method.
The target is the same in data set [12]. Kind of data set: Binding affinity to Staphylococcus aureus 15N-labelled SrtA deltaN59 C184A mutant at 1:0, 1:1, 1:2, 1:5 and 1:10 molar ratio of protein and compound by 2D 1H-15N HSQC spectra method.
The target is the same in data set [13]. In words: Binding affinity to Staphylococcus aureus 15N-labelled SrtA deltaN59 mutant at 1:0 and 1:1 molar ratio of protein and compound by 2D 1H-15N HSQC spectra method.
For data set [14] the target is unchanged. In words: Irreversible inhibition of Staphylococcus aureus SrtA deltaN24 mutant transpeptidation activity using abz-LPATG-dnp as substrate assessed as ratio Kinact to Ki incubated for 5 to 25 mins by FRET assay.
Data set [15] has as its target T1, Sortase A. Kind of data set: (§3) Irreversible inhibition of Staphylococcus aureus SrtA deltaN24 mutant transpeptidation activity using abz-LPATG-dnp as substrate incubated for 5 to 25 mins by FRET assay.
Data set [16] has as its target T2, Sortase A (Staphylococcus aureus). Described as §3.

For orientation: IC50 means the concentration needed to halve the response being measured. `CC(C)=CC[C@@H](O)C1=CC(=O)c2c(O)ccc(O)c2C1=O` [SHIKONIN]: the IC50 amounted to 5 µM in [1] and 0.3 µM in [3]. In addition, the “growth inhibition (GI)” value in data set [2] is given as “Toxic”.

Regarding `CC(C)=CC[C@H](O)C1=CC(=O)c2c(O)ccc(O)c2C1=O` [ALKANNIN], the IC50 in data set [1] came to 5 µM; in data set [3], 0.36 µM. In addition, in data set [2], the “growth inhibition (GI)” value is listed as “Toxic”.

Consider `O=C1C[C@H]2O[C@@H](CCc3ccccc3)C3=C(C(=O)C=CC3=O)[C@H]2O1`, for which the IC50 in [1] was 50 µM; in data set [3] it was 19.4 µM. Further, in [4], the “growth inhibition (GI)” value is on record as “Non-Toxic”. The inhibition entry in [5], in data set [7] and in [8] was “Dose-dependent effect” in each case. For the same compound, the Activity in data set [6] is less than 10%.

For the compound `CCCNC1=C(C)C(=O)c2c(/C=C/S(=O)(=O)c3ccccc3)cccc2C1=O`, the inhibition entry in data set [9] is “inactive”. In data set [3], this compound gave a concentration for half-maximal inhibition (IC50) of more than 50 µM.

Take `O=C1C[C@H]2O[C@H](CCc3ccccc3)C3=C(C(=O)C=CC3=O)[C@H]2O1`: the result in data set [10], in data set [11] and in data set [13] was Active. Further, the IC50 in [1] was 10 µM; in data set [3] it was 6.2 µM. Besides, in data set [4], the “growth inhibition (GI)” value was “Non-Toxic”. In addition, the result in data set [12] was inactive. Besides, the inhibition entry in [5], in [7] and in data set [8] was “Dose-dependent effect” throughout. In addition, the Activity in data set [6] is less than 10%. The Ratio in [14] turned out to be 0.0109 µM⁻¹ min⁻¹. For the same compound, the Ki in data set [15] was determined as 3.57 µM. The compound also gave a Kinact in [16] of 0.0388 min⁻¹.
